Experiments:
[1] = target: T1, Deoxyuridine 5'-triphosphate nucleotidohydrolase, mitochondrial (Homo sapiens, UniProt P33316); assay: Inhibition of human dUTPase assessed as production of [5-3H]dUMP from [5-3H]dUTP after 15 mins measured by HPLC analysis
T1 sequence (P33316 whole entry): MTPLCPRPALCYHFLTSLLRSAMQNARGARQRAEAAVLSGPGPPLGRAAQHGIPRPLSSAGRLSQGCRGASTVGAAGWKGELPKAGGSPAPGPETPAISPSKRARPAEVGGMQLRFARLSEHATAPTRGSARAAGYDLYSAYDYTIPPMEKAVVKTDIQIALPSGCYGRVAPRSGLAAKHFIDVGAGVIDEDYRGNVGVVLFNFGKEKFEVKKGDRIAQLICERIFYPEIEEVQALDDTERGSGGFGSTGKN

[2] = Potentiation of antiproliferative activity of FdUrd against human HeLaS3 cells assessed as compound concentration causing 50% reduction in 1 uM FdUrd T/C value after 24 hrs by crystal violet assay; type: functional, cell-based, HeLa S3
Method in brief: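 HeLa S3 cells seeded at 1500 cells/well and pre-incubated 24 h. Compound (1–100 μM) or DMSO added together with FdUrd (1 μM) for 24 h. Thymidine (30 μM) then added for a further 48 h. Crystal violet read-out at OD540. EC50 is the concentration that halves the FdUrd T/C (%), taken from the curve. Mean of three independent assays ± SD.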

[3] = Antiproliferative activity against human HeLaS3 cells at 30 uM after 72 hrs by crystal violet assay; type: functional, HeLa S3
Method in brief: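 HeLa S3 cells grown in RPMI1640 with 10% FBS, seeded at 1500 cells/well and left 24 h at 37 °C, 5% CO2. Compound (1–100 μM) or DMSO vehicle added, then 72 h incubation. Growth read by crystal violet staining, OD540. […] Average of three independent assays.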

[4] = Inhibition of Escherichia coli dUTPase
[5] = AUCt in Balb/c-A mouse at 50 mg/kg, po in a solution containing 2.5% DMA, 2.5% Tween 80 and 10% cremophor EL; type: ADME, organism-based; set-up: dose 50 mg/kg, route oral; conditions: plasma
Method in brief: (§1)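 Male Balb/c-A mice aged 6–9 weeks (n = 2), single oral dose; plasma drug levels measured by UPLC.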

[6] = Cmax in Balb/c-A mouse at 50 mg/kg, po in a solution containing 2.5% DMA, 2.5% Tween 80 and 10% cremophor EL; type: ADME, organism-based; set-up: dose 50 mg/kg, route oral; conditions: in vivo; method in brief: as §1
[7] = Half life in Balb/c-A mouse at 50 mg/kg, po in a solution containing 2.5% DMA, 2.5% Tween 80 and 10% cremophor EL; type: ADME, organism-based; set-up: dose 50 mg/kg, route oral; conditions: in vivo; method in brief: as §1
[8] = Tmax in Balb/c-A mouse at 50 mg/kg, po in a solution containing 2.5% DMA, 2.5% Tween 80 and 10% cremophor EL; type: ADME, organism-based; set-up: dose 50 mg/kg, route oral; conditions: in vivo; method in brief: as §1
[9] = system: MX1; assay: Antitumor activity against human MX1 cells xenografted in Balb/c-A JcL-nu mouse assessed as tumor volume at 300 mg/kg/day, po for 14 days measured on day 15 (reference value: 2048 +/- 693.7 mm3); type: functional
Method in brief: (§2)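 Five-week-old Balb/cA JcL-nu mice given sc MX-1 tumor fragments (~2 mm) by trocar. Treatment for 14 days: 5-FU 15 mg/kg/day by osmotic-pump continuous infusion, and/or oral compound. Vehicle was 2.5% DMA, 2.5% Tween 80, 10% Cremophor, 0.5% HPMC. Tumor size and body weight measured twice weekly. TV = length × width² × 0.5. RTV = TV day 15/day 0. IR = (1 − treated/control mean RTV) × 100.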

[10] = system: MX1; assay: Antitumor activity against human MX1 cells xenografted in Balb/c-A JcL-nu mouse assessed as decrease in tumor volume at 300 mg/kg/day, po for 14 days measured on day 15 relative to control (reference value: 11.4 +/- 3.74); type: functional; method in brief: as §2
[11] = system: MX1; assay: Antitumor activity against human MX1 cells xenografted in Balb/c-A JcL-nu mouse assessed as tumor growth inhibition at 300 mg/kg/day, po for 14 days measured on day 15 relative to control; type: functional; conditions: read-out: GI; method in brief: as §2
[12] = system: MX1; assay: Potentiation of antitumor activity of 5-Fu against human MX1 cells xenografted in Balb/c-A JcL-nu mouse assessed as tumor volume at 300 mg/kg/day, po for 14 days measured on day 15 (reference value: 2048 +/- 693.7 mm3); type: functional; method in brief: as §2
[13] = system: MX1; assay: Potentiation of antitumor activity of 5-Fu against human MX1 cells xenografted in Balb/c-A JcL-nu mouse assessed as decrease in tumor volume at 300 mg/kg/day, po for 14 days measured on day 15 relative to control (reference value: 11.4 +/- 3.74); type: functional; method in brief: as §2
[14] = system: MX1; assay: Potentiation of antitumor activity of 5-Fu against human MX1 cells xenografted in Balb/c-A JcL-nu mouse assessed as tumor growth inhibition at 300 mg/kg/day, po for 14 days measured on day 15 relative to control; type: functional; conditions: read-out: GI; method in brief: as §2
[15] = system: Mus musculus; assay: Toxicity in Balb/c-A JcL-nu mouse bearing human MX1 cells assessed as decrease in body weight at 300 mg/kg/day, po administered for 15 days and co-treated with 5-Fu; type: organism-based; set-up: route oral; conditions: in vivo, 336 h, in the assay text read “for 14 days” for “for 15 days”; method in brief: as §2
[16] = Antiproliferative activity against human HeLaS3 cells after 72 hrs by crystal violet assay; conditions: HeLa S3, 72 h
[17] = system: MX1; assay: Antitumor activity against human MX1 cells xenografted in Balb/c-A JcL-nu mouse assessed as tumor volume at 15 mg/kg/day by continuous infusion for 14 days measured on day 15 (reference value: 2048 +/- 693.7 mm3); type: functional
Method in brief: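 Five-week-old Balb/cA JcL-nu mice with MX-1 human breast carcinoma fragments (~2 mm) implanted sc by trocar, tumour maintained by sc serial transplantation. 5-FU given by continuous infusion via osmotic pump for 14 days; vehicle 2.5% DMA, 2.5% Tween 80, 10% Cremophor, 0.5% HPMC. Tumour size measured twice weekly; TV = length × width² × 0.5, read on day 15.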

[18] = system: MX1; assay: Antitumor activity against human MX1 cells xenografted in Balb/c-A JcL-nu mouse assessed as tumor volume at 15 mg/kg/day by continuous infusion for 14 days measured on day 15 relative to control (reference value: 11.4 +/- 3.74); type: functional
[19] = system: MX1; assay: Antitumor activity against human MX1 cells xenografted in Balb/c-A JcL-nu mouse assessed as tumor growth inhibition at 15 mg/kg/day by continuous infusion for 14 days measured on day 15 relative to control; type: functional; conditions: read-out: GI
[20] = Homo sapiens, HeLa S3, 24 h, read-out: EC50

| Compound | IC50 [1] [µM] | EC50 [2, 20] [µM] | other results |
| --- | --- | --- | --- |
| CC(C)(C)[Si](C)(C)OCCOCn1ccc(=O)[nH]c1=O | 100 | – | – |
| O=c1ccn(COCCOS(=O)(=O)NS(=O)(=O)c2ccccc2)c(=O)[nH]1 | 3.1 | – | EC50 ([2]; hela s3): Not Active |
| CC(C)(NS(=O)(=O)CCCOCn1ccc(=O)[nH]c1=O)c1cccc(OCC2CC2)c1 | 0.34 | 0.45 | – |
| COc1cccc(S(=O)(=O)NC(C)(C)CCCOCn2ccc(=O)[nH]c2=O)c1 | 1.2 | 1.1 | – |
| O=c1ccn(COCCOC(c2ccccc2)(c2ccccc2)c2ccccc2)c(=O)[nH]1 | > 100 | – | – |
| CC(C)(CCCOCn1ccc(=O)[nH]c1=O)NS(=O)(=O)c1ccccc1 | – | 5.1 | EC50 ([2]; hela s3): Dose-dependent effect; T/C [3]: 96% |
| O=c1ccn([C@H]2C[C@H](O)[C@@H](COP(=O)(O)CP(=O)(O)OP(=O)(O)OCc3ccccc3)O2)c(=O)[nH]1 | – | – | Ki [4]: 0.3 µM |
| C[C@@H](NS(=O)(=O)CCCOCn1ccc(=O)[nH]c1=O)c1ccc(F)c(OCC2CC2)c1 | 0.021 | 0.075 | AUC(0-t) [5]: 24.9 µM·h; Cmax [6]: 15.1 µM; half-life [7]: 84 min; Tmax [8]: 30 min; Activity [9]: 2698 mm3; Ratio [10]: 14.9; inhibition in vivo at 300 mg/kg/day [11]: -30.9%; Activity [12]: 299.7 mm3; Ratio [13]: 1.94; inhibition in vivo at 300 mg/kg/day [14]: 83%; Activity [15]: Non-toxic; IC50 [16]: 28.3 µM |
| CC(NS(=O)(=O)CCCOCn1ccc(=O)[nH]c1=O)c1cccc(OCC2CC2)c1 (racemic) | 0.062 | 0.14 | – |
| C[C@H](NS(=O)(=O)CCCOCn1ccc(=O)[nH]c1=O)c1cccc(OCC2CC2)c1 | 2.5 | 4.15 | – |
| CC(C)(CCCOCn1ccc(=O)[nH]c1=O)NS(=O)(=O)c1cccc(Cl)c1 | 4.5 | 3.96 | – |
| C[C@@H](NS(=O)(=O)CCCOCn1ccc(=O)[nH]c1=O)c1cccc(OCC2CC2)c1 | 0.04 | 0.066 | – |
| CC(C)(CCCOCn1ccc(=O)[nH]c1=O)NS(=O)(=O)c1ccccc1Cl | 9.4 | 7.93 | – |
| CC(C)(CCCOCn1ccc(=O)[nH]c1=O)NS(=O)(=O)c1ccc(Cl)cc1 | 5.7 | 4.97 | – |
| COc1ccc(S(=O)(=O)NC(C)(C)CCCOCn2ccc(=O)[nH]c2=O)cc1 | 18.2 | 14.9 | – |
| O=c1[nH]cc(F)c(=O)[nH]1 [FLUOROURACIL] | – | – | Activity [17]: 1645 mm3; Ratio [18]: 9.13; inhibition in vivo at 15 mg/kg/day [19]: 20% |
| COc1cc(C)ccc1S(=O)(=O)NC(C)(C)CCCOCn1ccc(=O)[nH]c1=O | 19.5 | 14.1 | – |
| O=c1ccn([C@H]2C[C@H](O)[C@@H](COP(=O)(O)NP(=O)(O)OP(=O)(O)O)O2)c(=O)[nH]1 | – | – | Ki [4]: 5 µM |
| CC(C)(CCCOCn1ccc(=O)[nH]c1=O)NS(=O)(=O)c1cccc(OCC2CC2)c1 | 0.035 | 0.18 | – |
